{
  "source": "paper PMC2860672",
  "about": "(Biochemistry, 2010)",
  "key": {"[1]": {"molecular_target": "EntE (dihydroxybenzoate-AMP ligase) (Escherichia coli, UniProt P10378)", "sequence (P10378 whole entry)": "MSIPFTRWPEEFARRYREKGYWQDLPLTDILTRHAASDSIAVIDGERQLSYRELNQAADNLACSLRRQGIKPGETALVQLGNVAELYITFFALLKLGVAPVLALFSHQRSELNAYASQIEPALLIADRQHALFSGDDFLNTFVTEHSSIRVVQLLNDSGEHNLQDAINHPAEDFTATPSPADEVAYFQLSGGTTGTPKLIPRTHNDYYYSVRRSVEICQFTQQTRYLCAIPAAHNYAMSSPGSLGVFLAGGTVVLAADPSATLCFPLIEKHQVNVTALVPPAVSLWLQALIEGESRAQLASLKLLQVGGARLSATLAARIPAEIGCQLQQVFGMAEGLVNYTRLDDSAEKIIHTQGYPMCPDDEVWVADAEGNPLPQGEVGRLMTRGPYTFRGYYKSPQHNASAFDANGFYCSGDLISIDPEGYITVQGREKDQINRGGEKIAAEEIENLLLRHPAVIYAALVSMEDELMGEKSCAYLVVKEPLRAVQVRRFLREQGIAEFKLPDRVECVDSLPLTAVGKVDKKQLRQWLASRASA", "details": "for Km / kcat: pH 7.8"}, "O=C(O)c1cccc(O)c1": {"test_system": "O=C(O)c1cccc(O)c1", "experiment": "purified protein, by the assay type", "details": "other: 25°C, pH 7.8, the other substrates fixed and saturating"}, "O=C(O)c1cccc(O)c1O": {"test_system": "O=C(O)c1cccc(O)c1O", "experiment": "purified protein, by the assay type", "details": "other: 25°C, pH 7.8, the other substrates fixed and saturating"}, "Nc1ccc(C(=O)O)c(O)c1": {"test_system": "Nc1ccc(C(=O)O)c(O)c1", "experiment": "purified protein, by the assay type", "details": "other: 25°C, pH 7.8, the other substrates fixed and saturating"}, "EntE [2]": {"molecular_target": "T1, EntE (Escherichia coli, UniProt P10378)", "T1 sequence (P10378 whole entry)": "as above", "experiment": "ITC of DHB binding to free EntE", "summary_of_the_method": "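DHB binding was run by ITC at 25°C in 50 mM HEPES pH 7.8, 10 mM MgCl2. EntE was dialysed against this buffer and ligand was prepared in the dialysate. EntE concentration came from ε280 = 58 790 M⁻¹ cm⁻¹ and DHB by weight. 50 μM EntE in the cell; 1 mM DHB injected 5 μL every 230 s.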"}, "EntE [3]": {"molecular_target": "T1, EntE", "details": "competitive ligand in displacement ITC; cited from earlier work"}, "EntE [4]": {"molecular_target": "T1, EntE", "experiment": "Dead-end inhibition of EntE by AMPCPP, coupled assay", "type": "biochemical", "details": "holo-EntB-ArCP 4 μM"}, "EntE [5]": {"molecular_target": "T1, EntE", "experiment": "ITC of Sal-AMS and DHB-AMS with EntE", "type": "binding"}, "EntE [6]": {"molecular_target": "T1, EntE", "type": "biochemical", "summary_of_the_method": "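Stopped-flow coupled assay (myokinase/pyruvate kinase/LDH, NADH at 340 nm) in 100 mM HEPES pH 7.8, 10 mM MgCl2, 25°C. […] Bisubstrate adenylate analogues were varied. Equal volumes were mixed with 16 nM EntE and followed for 4 min. The first 20 s were discarded. Five traces were averaged per concentration and fitted to a slow-onset equation; kobs was plotted against inhibitor concentration.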"}, "M. tuberculosis": {"test_system": "M. tuberculosis", "details": "cited from earlier work"}, "[7]": {"details": "25°C, the other substrates fixed and saturating"}},
  "note": "Read-outs that look alike come from different tables or passages of the source.",
  "data": [
    {"molecule": "CC(C)(CO)[C@@H](O)C(=O)NCCC(=O)NCCS", "note": "[D-pantetheine]", "values": [
      {"measurement": "Km", "setting": "[1]; [7]", "value": "34200 ± 2000", "unit": "µM"},
      {"measurement": "kcat", "setting": "[1]; [7]", "value": "0.9 ± 0.1", "unit": "s⁻¹"}
    ]},
    {"molecule": "EntE (dihydroxybenzoate-AMP ligase) (Escherichia coli K-12)", "values": [
      {"measurement": "Km", "setting": "O=C(O)c1cccc(O)c1", "value": "70 ± 8", "unit": "µM"},
      {"measurement": "kcat", "setting": "O=C(O)c1cccc(O)c1", "value": "0.3 ± 0.01", "unit": "s⁻¹"},
      {"measurement": "kcat/Km", "setting": "O=C(O)c1cccc(O)c1", "value": 4600, "unit": "M⁻¹ s⁻¹"},
      {"measurement": "Km", "setting": "O=C(O)c1cccc(O)c1O", "value": "2.5 ± 0.3", "unit": "µM"},
      {"measurement": "kcat/Km", "setting": "O=C(O)c1cccc(O)c1O", "value": 880000, "unit": "M⁻¹ s⁻¹"},
      {"measurement": "Km", "setting": "Nc1ccc(C(=O)O)c(O)c1", "value": "3100 ± 300", "unit": "µM"}
    ]},
    {"molecule": "O=C(O)c1cccc(O)c1O", "note": "[DHB, 2,3-dihydroxybenzoic acid]", "values": [
      {"measurement": "Kd", "setting": "EntE [2]", "value": 8700, "unit": "nM"},
      {"measurement": "n", "setting": "EntE [2]; one-set of sites model", "value": "0.824 ± 0.00512"},
      {"measurement": "KA", "setting": "EntE [2]; one-set of sites model, 25°C", "value": "115000 ± 2800", "unit": "M⁻¹"},
      {"measurement": "ΔH", "setting": "EntE [2]; one-set of sites model, 25°C", "value": "-16.5 ± 0.14", "unit": "kcal/mol"},
      {"measurement": "ΔS", "setting": "EntE [2]; one-set of sites model, 25°C", "value": "−32.2", "unit": "cal mol^−1 K ^−1"}
    ]},
    {"molecule": "O=C(O)c1ccccc1O", "note": "[salicylic acid]", "values": [
      {"measurement": "Km", "setting": "[1]; [7]", "value": "70 ± 4", "unit": "µM"},
      {"measurement": "kcat", "setting": "[1]", "value": "0.8 ± 0.1", "unit": "s⁻¹"},
      {"measurement": "KA^B", "setting": "EntE [3]", "value": 4740, "unit": "M⁻¹"}
    ]},
    {"molecule": "Nc1ncnc2c1ncn2C1OC(COP(=O)(O)CP(=O)(O)OP(=O)(O)O)C(O)C1O", "note": "(stereo not drawn) [AMPCPP, α, β-methyleneadenosine 5′-triphosphate]", "values": [
      {"measurement": "inhibition pattern versus ATP", "setting": "EntE [4]; varied ATP, saturating DHB (80 μM)", "value": "competitive inhibition"},
      {"measurement": "inhibition pattern versus DHB", "setting": "EntE [4]; varied DHB, saturating ATP (5 mM)", "value": "uncompetitive inhibition"}
    ]},
    {"molecule": "Nc1ncnc2c1ncn2[C@@H]1O[C@H](COS(=O)(=O)NC(=O)c2cccc(O)c2O)[C@@H](O)[C@H]1O", "note": "[DHB-AMS, 5′-O-[N-(2,3-dihydroxybenzoyl)sulfamoyl]adenosine]", "values": [
      {"measurement": "TΔS", "setting": "EntE [5]; 293 K, calculated from eq 11", "value": -0.4, "unit": "kcal/mol"},
      {"measurement": "−ΔG", "setting": "EntE [5]; 293 K, calculated from eq 11", "value": 15.0, "unit": "kcal/mol"},
      {"measurement": "fold lower KD than Sal-AMS", "setting": "EntE [5]; ITC", "value": 10, "unit": "fold"},
      {"measurement": "Kd", "setting": "EntE [5]; KA, displacement ITC with 200 mM salicylic acid, 293 K, pH 8.0", "value": 0.00627, "unit": "nM"},
      {"measurement": "Kd", "setting": "EntE [5]; KD, displacement ITC with salicylic acid, KD = 1/KA, 20°C", "value": 0.0075, "unit": "nM"},
      {"measurement": "n (number of binding sites per monomer)", "setting": "EntE [5]; displacement ITC", "value": "1.12 ± 0.03"},
      {"measurement": "−ΔH", "setting": "EntE [5]; stoichiometric titration at high c, 293 K", "value": 15.4, "unit": "kcal/mol"},
      {"measurement": "Ki", "setting": "EntE [6]", "value": 3.8, "unit": "nM"},
      {"measurement": "type of inhibition", "setting": "EntE [6]; time-courses of product formation", "value": "slow-onset tight-binding inhibitors"}
    ]},
    {"molecule": "NNC(=O)c1ccncc1", "note": "[isoniazid]", "values": [
      {"measurement": "MIC99", "setting": "M. tuberculosis", "value": 0.18, "unit": "µM"}
    ]},
    {"molecule": "Nc1ccc(C(=O)O)cc1", "note": "[4-aminobenzoic acid]", "values": [
      {"measurement": "substrate activity for the EntE reaction", "setting": "[1]; tested as substrate in the coupled assay", "value": "no activity was observed"}
    ]}
  ]
}
